Measured values taken from publication PMC12278411 (Acta Pharmaceutica Sinica. B, 2025).

Tests used:
RIPK2 (h) = RIPK2 (h) (Homo sapiens, UniProt O43353); assay: RIPK2 kinase assay; format: biochemical
RIPK1 = biological target: T1, RIPK1 (Homo sapiens, UniProt Q13546); assay: RIPK1 kinase assay; format: biochemical
T1 sequence (Q13546 1-671): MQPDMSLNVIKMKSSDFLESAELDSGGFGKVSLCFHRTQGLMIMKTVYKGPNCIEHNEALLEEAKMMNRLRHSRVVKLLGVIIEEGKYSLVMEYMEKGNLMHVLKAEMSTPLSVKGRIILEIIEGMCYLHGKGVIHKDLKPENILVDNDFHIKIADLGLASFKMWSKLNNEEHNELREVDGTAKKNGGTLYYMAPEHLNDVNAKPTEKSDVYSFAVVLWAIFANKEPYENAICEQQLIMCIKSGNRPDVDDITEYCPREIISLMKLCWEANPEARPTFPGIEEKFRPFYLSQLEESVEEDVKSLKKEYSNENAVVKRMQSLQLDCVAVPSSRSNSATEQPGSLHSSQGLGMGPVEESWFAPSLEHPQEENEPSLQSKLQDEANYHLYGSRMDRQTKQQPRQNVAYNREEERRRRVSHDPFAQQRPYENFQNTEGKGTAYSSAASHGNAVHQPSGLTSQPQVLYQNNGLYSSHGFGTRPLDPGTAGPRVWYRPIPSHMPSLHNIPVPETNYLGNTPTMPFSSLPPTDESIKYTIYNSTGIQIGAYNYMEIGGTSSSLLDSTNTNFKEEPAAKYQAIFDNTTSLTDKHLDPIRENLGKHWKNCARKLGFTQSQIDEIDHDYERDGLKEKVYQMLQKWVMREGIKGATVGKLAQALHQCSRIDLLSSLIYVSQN

[1] = Plasma exposure test, oral 10 mg/kg; format: in vivo; conditions: 10 mg/kg p.o., BALB/c mice
Summary of the method: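 Test compound in saline with 2.5% DMSO, given orally at 10 mg/kg to BALB/c mice (20–22 g), n = 3. Blood drawn at 0.5, 2 and 6 h after dosing, centrifuged to obtain plasma. Proteins precipitated with acetonitrile containing SAHA internal standard, centrifuged again; supernatant concentrations quantified by LC–MS/MS.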

[2] = Pharmacokinetic study in mice, i.v. and p.o.; format: in vivo; conditions: BALB/c, mouse, plasma, 10 mg/kg
[3] = tested on: APAP-induced ALI (650 mg/kg APAP); assay: Survival period in APAP-induced acute liver injury; format: in vivo, C57BL/6 mice; conditions: APAP 650 mg/kg, 96 h observation
Summary of the method: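 Male C57BL/6 mice (24–25 g), fasted 16 h with free water, randomised 10 per group. APAP 650 mg/kg i.p., immediately followed by oral test compound (5, 10 or 20 mg/kg; reference groups NAC 30 mg/kg or a RIPK2 inhibitor 10 mg/kg). A second dose was given 12 h after induction. Saline controls included. Survival followed over 96 h.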

[4] = Metabolic stability assay in human liver microsome; format: in vitro ADME

Chain of RIPK2 (h) (O43353 whole entry): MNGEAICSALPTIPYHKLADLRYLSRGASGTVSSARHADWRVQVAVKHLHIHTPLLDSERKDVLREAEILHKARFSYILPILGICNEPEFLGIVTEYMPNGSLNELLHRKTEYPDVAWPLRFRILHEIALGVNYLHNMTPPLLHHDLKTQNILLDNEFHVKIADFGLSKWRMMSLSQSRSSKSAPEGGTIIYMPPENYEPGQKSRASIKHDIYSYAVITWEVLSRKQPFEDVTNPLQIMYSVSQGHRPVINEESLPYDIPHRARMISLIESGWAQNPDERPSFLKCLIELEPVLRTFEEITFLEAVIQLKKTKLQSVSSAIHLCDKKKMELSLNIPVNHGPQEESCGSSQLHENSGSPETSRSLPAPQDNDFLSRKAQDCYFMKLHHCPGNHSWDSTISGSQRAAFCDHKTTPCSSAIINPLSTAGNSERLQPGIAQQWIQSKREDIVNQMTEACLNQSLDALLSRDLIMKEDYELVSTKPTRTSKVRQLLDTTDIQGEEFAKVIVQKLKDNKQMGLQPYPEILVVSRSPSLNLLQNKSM

| SMILES | IC50 (RIPK2 (h)) | IC50 (RIPK1) | Plasma concentration 0.5 h ([1]; 0.5 h) | Plasma concentration 2 h ([1]; 2 h) | Plasma concentration 6 h ([1]; 6 h) | AUC(0-t) ([2]; iv) | Cmax ([2]; iv) | Vd ([2]; iv) | clearance ([2]; iv) | half-life ([2]; iv) | AUC(0-t) ([2]; po) | Cmax ([2]; po) | bioavailability ([2]; po) | half-life ([2]; po) | survival of mice [3] | RIPK1 Percentage%@1 μmol/L (RIPK1; active RIPK1 activity relative to control, 1 μmol/L) | CL ([4]; human liver microsomes, 1 μmol/L) | half-life at 1 μmol/L ([4]; human, pooled liver microsomes) |
| --- | --- | --- | --- | --- | --- | --- | --- | --- | --- | --- | --- | --- | --- | --- | --- | --- | --- | --- |
| CC(C)(C)S(=O)(=O)c1cc2c(Nc3ccc4scnc4c3)ncnc2cc1OCCOP(=O)(O)O [GSK2983559, 2-((4-(benzo[d]thiazol-5-ylamino)-6-(tert-butylsulfonyl)quinazolin-7-yl)oxy)ethyl dihydrogen phosphate] | 7 nM | > 30000 nM | 1154 ± 125 ng/mL | 145 ± 42 ng/mL | 21 ± 11 ng/mL | 3780 ± 255 ng·h/mL | 5680 ± 521 ng/mL | 9.46 ± 4.13 L/kg | 44.3 mL/min/kg | 2.42 ± 0.86 h | 3120 ± 1060 ng·h/mL | 2620 ± 413 ng/mL | 82.7% | 2.74 ± 0.25 h | significantly prolong the survival | – | – | – |
| CC(=O)N[C@@H](CS)C(=O)O [NAC, N-acetylcysteine] | – | – | – | – | – | – | – | – | – | – | – | – | – | – | only deferred the time of mortality | – | – | – |
| Fc1cc2scnc2cc1Nc1ncnc2sc(C3=CCNCC3)cc12 [RP1, N-(6-fluorobenzo[d]thiazol-5-yl)-6-(1,2,3,6-tetrahydropyridin-4-yl)thieno[2,3-d]pyrimidin-4-amine] | 9 nM | – | – | – | – | – | – | – | – | – | – | – | – | – | – | 99 ± 2% | <12 mL/min/g·protein | > 2 h |
